Experimental data taken from PubChem BioAssay.
A number with no mark means an inactive call.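 Rule for the calls, unless noted: active = viability at or below 10% of carrier control in both of two separate runs; inconclusive = viability at or below 10% in only one of the two runs; inactive = the rest.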

Test: SK-BR-3 cell growth inhibitors, pilot screen, 24 h, human (AID 572);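 note: compound exposure lasted between 18 and 24 h rather than exactly 24 h; 100% = carrier-treated control wells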
Settings: SK-BR-3 viability, CellTiter-Glo luminescence, at 10 µM, stronger effect = lower value

Point of comparison: Cc1ccc2nc3c(cc(C(=O)NCC4CCCO4)n3C)c(=O)n2c1 (stereo not given), viability 134%. Against it:
- Cc1ccc(-c2nnc(-c3cccc(Br)c3)o2)cc1 — lower, 106%
- CCCNS(=O)(=O)c1ccc(OCC(=O)Nc2ccccc2F)cc1 — lower, 96.5%
- NS(=O)(=O)c1ccc(C(=O)O)cc1 — lower, 92%
- CCC1CCCCN1CCCNC(=O)c1ccc(CS(=O)(=O)Cc2ccccc2F)o1 (stereo not given) — lower, 106%
- Cc1cc(C(=O)Nc2ccc(S(=O)(=O)Nc3onc(C)c3C)cc2)cs1 — lower, 101%
- NS(=O)(=O)c1cc2c(cc1C(F)(F)F)NCNS2(=O)=O — lower, 100%
- O=C(NCCCN1CCN(Cc2ccccc2)CC1)C1CCN(c2nnc(-n3cccc3)s2)CC1 — lower, 118%
- C=CCn1c(SCn2nnc3ccccc3c2=O)nnc1-c1ccc(Br)cc1 — lower, 97%
- COc1ccccc1C(=O)NCC(=O)Nc1ccccc1 — lower, 104%
- CN(C)C(=O)Oc1ccc[n+](C)c1 — lower, 92%
- COC(=O)CSc1nnc(-c2ccc(OC)cc2OC)o1 — lower, 77%
- CCN(CC)CCCN1C(=O)C(=O)/C(=C(/O)c2ccc3c(c2)OCO3)C1c1ccccn1 (stereo not given) — lower, 97%
- O=C(CSc1n[nH]c(=O)[nH]c1=O)c1ccccc1 — lower, 110%
- Cc1noc(C)c1C(=O)N1CCN(C(=O)c2sc3cc(Cl)ccc3c2Cl)CC1 — lower, 103%
- CCCCOC(=O)Nc1nccs1 — lower, 101%
- CCOC(=O)C1CCN(C(C)=C2C(=O)c3ccccc3C2=O)CC1 — lower, 98%
- NC(N)=NC(N)=NCCc1ccccc1 — lower, 103%
- CCCc1cc(=O)[nH]c(=S)[nH]1 — lower, 101%
- CN(C)C(CNC(=O)Nc1cccc(Cl)c1)c1cccnc1 (stereo not given) — lower, 77%
- Cc1cc(S(=O)(=O)N(Cc2ccccc2)Cc2ccc(N(C)C)cc2)ccc1-n1cnnn1 — lower, 81%
- CC(=O)Nc1c(O)[nH]c2ccccc12 — lower, 105%
- CCC(=O)OC1(C#CCOc2ccc(OC)cc2)CCN(C)CC1 — lower, 94%
- COCCN(Cc1cc2cccc(C)c2[nH]c1=O)C(=O)c1ccccc1 — lower, 95%
- COc1ccc(-n2c(SCC(N)=O)nc3sc4c(c3c2=O)CCN(C)C4)cc1 — lower, 126%
- COc1ccc(CNCC(=O)Nc2cc(C)nn2-c2nc(C)cc(C)n2)cc1OC — lower, 98%
- Cc1nn(C)cc1C1C2=C(CC(C)(C)CC2=O)OC2=C1C(=O)CC(C)(C)C2 — lower, 74%
- CCn1c(SCC(=O)c2ccc(C)cc2)nnc1-c1ccoc1C — lower, 89%
- CCN(CC)CCCN1C(=O)C(O)=C(C(C)=O)C1c1cccc(OC)c1 (stereo not given) — lower, 97%
- Cc1ccc(S(=O)(=O)N2CCN(C(=O)CSc3nc4ccccc4c(=O)[nH]3)CC2)c(C)c1 — lower, 99%
- CCN(CC)CCCNc1oc(-c2cccc(Cl)c2)nc1C#N — lower, 113%
- Nn1c(SCC(=O)Nc2ccc(S(=O)(=O)N3CCCC3)cc2)nnc1C(F)(F)F — lower, 110%
- CN(C)c1ccc(NC(=O)Nc2cccc(Cl)c2)cc1 — lower, 83%
- Cc1c(C=NCCOCc2ccccc2)cnn1C — lower, 92%
- CCN1CCN(C(=O)N[C@@H](C(=O)N[C@@H]2C(=O)N3[C@@H]2SC(C)(C)[C@@H]3C(=O)O)c2ccccc2)C(=O)C1=O — lower, 96%
- COc1ccc(OC)c(S(=O)(=O)Nc2ccccc2SC)c1 — lower, 72%
- CCOc1nc(-c2ccccc2)ccc1-c1noc(-c2ccc(OC)c(OC)c2)n1 — lower, 68%
- Cc1cnc(NC(=O)C2=C(O)c3ccccc3S(=O)(=O)N2C)s1 — lower, 102%
- O=C(NC1CCCC1)C(c1cccs1)N(Cc1ccco1)C(=O)Cn1nnc(-c2cccs2)n1 (stereo not given) — lower, 71%
- Cc1cc(C)nc(NC2=NCC(=O)N2c2ccc(Cl)cc2)n1 — lower, 99%

Test: HUVEC growth inhibition – cell-based, human, primary screen (AID 575;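 active = viability at or below 30% in both replicate assays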;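 note: 100% = median of untreated cell wells with 0.1% DMSO on each plate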)
Settings: HUVEC proliferation, CellTiter-Glo luminescence, 72 h; at 10 µM; stronger effect = lower value
Procedure, shortened: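 system = HUVEC primary cells | amount = 1250 cells/well | buffer or medium = supplemented EBM, 2% fetal bovine serum | dosing = single-point 10 µM, DMSO 0.1% final | times = 72 h compound incubation | detection = CTG luminescence | read-out = % viability relative to median vehicle-well signal on each plate | control set = vehicle and MePR control wells | format = collagen-coated 384-well format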

Point of comparison: O=C(NC1CCCC1)C(c1cccs1)N(Cc1ccco1)C(=O)Cn1nnc(-c2cccs2)n1 (stereo not given), viability 87.3%. Against it:
- Cc1ccc(-c2nnc(-c3cccc(Br)c3)o2)cc1 — higher, 99.7%
- CCCNS(=O)(=O)c1ccc(OCC(=O)Nc2ccccc2F)cc1 — higher, 90.3%
- NS(=O)(=O)c1ccc(C(=O)O)cc1 — higher, 93.4%
- CCC1CCCCN1CCCNC(=O)c1ccc(CS(=O)(=O)Cc2ccccc2F)o1 (stereo not given) — higher, 114%
- Cc1cc(C(=O)Nc2ccc(S(=O)(=O)Nc3onc(C)c3C)cc2)cs1 — higher, 101%
- NS(=O)(=O)c1cc2c(cc1C(F)(F)F)NCNS2(=O)=O — higher, 91%
- O=C(NCCCN1CCN(Cc2ccccc2)CC1)C1CCN(c2nnc(-n3cccc3)s2)CC1 — higher, 97.1%
- C=CCn1c(SCn2nnc3ccccc3c2=O)nnc1-c1ccc(Br)cc1 — higher, 94.2%
- COc1ccccc1C(=O)NCC(=O)Nc1ccccc1 — higher, 98.2%
- CN(C)C(=O)Oc1ccc[n+](C)c1 — higher, 102%
- COC(=O)CSc1nnc(-c2ccc(OC)cc2OC)o1 — higher, 93.1%
- CCN(CC)CCCN1C(=O)C(=O)/C(=C(/O)c2ccc3c(c2)OCO3)C1c1ccccn1 (stereo not given) — lower, 82.4%
- O=C(CSc1n[nH]c(=O)[nH]c1=O)c1ccccc1 — higher, 105%
- Cc1noc(C)c1C(=O)N1CCN(C(=O)c2sc3cc(Cl)ccc3c2Cl)CC1 — higher, 106%
- CCCCOC(=O)Nc1nccs1 — higher, 107%
- CCOC(=O)C1CCN(C(C)=C2C(=O)c3ccccc3C2=O)CC1 — higher, 110%
- NC(N)=NC(N)=NCCc1ccccc1 — higher, 104%
- CCCc1cc(=O)[nH]c(=S)[nH]1 — higher, 97%
- CN(C)C(CNC(=O)Nc1cccc(Cl)c1)c1cccnc1 (stereo not given) — higher, 96.6%
- Cc1cc(S(=O)(=O)N(Cc2ccccc2)Cc2ccc(N(C)C)cc2)ccc1-n1cnnn1 — lower, 84.3%
- CC(=O)Nc1c(O)[nH]c2ccccc12 — higher, 102%
- CCC(=O)OC1(C#CCOc2ccc(OC)cc2)CCN(C)CC1 — higher, 105%
- COCCN(Cc1cc2cccc(C)c2[nH]c1=O)C(=O)c1ccccc1 — higher, 118%
- COc1ccc(-n2c(SCC(N)=O)nc3sc4c(c3c2=O)CCN(C)C4)cc1 — higher, 93.5%
- COc1ccc(CNCC(=O)Nc2cc(C)nn2-c2nc(C)cc(C)n2)cc1OC — lower, 51.1%
- Cc1nn(C)cc1C1C2=C(CC(C)(C)CC2=O)OC2=C1C(=O)CC(C)(C)C2 — higher, 110%
- CCn1c(SCC(=O)c2ccc(C)cc2)nnc1-c1ccoc1C — higher, 114%
- CCN(CC)CCCN1C(=O)C(O)=C(C(C)=O)C1c1cccc(OC)c1 (stereo not given) — higher, 101%
- Cc1ccc(S(=O)(=O)N2CCN(C(=O)CSc3nc4ccccc4c(=O)[nH]3)CC2)c(C)c1 — lower, 77.4%
- CCN(CC)CCCNc1oc(-c2cccc(Cl)c2)nc1C#N — lower, 74.7%
- Nn1c(SCC(=O)Nc2ccc(S(=O)(=O)N3CCCC3)cc2)nnc1C(F)(F)F — higher, 89.7%
- CN(C)c1ccc(NC(=O)Nc2cccc(Cl)c2)cc1 — higher, 99.9%
- Cc1c(C=NCCOCc2ccccc2)cnn1C — higher, 109%
- CCN1CCN(C(=O)N[C@@H](C(=O)N[C@@H]2C(=O)N3[C@@H]2SC(C)(C)[C@@H]3C(=O)O)c2ccccc2)C(=O)C1=O — lower, 84.1%
- Cc1ccc2nc3c(cc(C(=O)NCC4CCCO4)n3C)c(=O)n2c1 (stereo not given) — higher, 110%
- COc1ccc(OC)c(S(=O)(=O)Nc2ccccc2SC)c1 — lower, 83.7%
- CCOc1nc(-c2ccccc2)ccc1-c1noc(-c2ccc(OC)c(OC)c2)n1 — lower, 85.1%
- Cc1cnc(NC(=O)C2=C(O)c3ccccc3S(=O)(=O)N2C)s1 — lower, 84%
- Cc1cc(C)nc(NC2=NCC(=O)N2c2ccc(Cl)cc2)n1 — higher, 117%
